The results in this text go back to PMC4002122 (Chemical Research in Toxicology, 2014).

What all share (assay type): in vitro ADME
The target of data set [1] is T1, UGT2B17 (Homo sapiens, UniProt O75795).
T1 sequence (O75795 24-530): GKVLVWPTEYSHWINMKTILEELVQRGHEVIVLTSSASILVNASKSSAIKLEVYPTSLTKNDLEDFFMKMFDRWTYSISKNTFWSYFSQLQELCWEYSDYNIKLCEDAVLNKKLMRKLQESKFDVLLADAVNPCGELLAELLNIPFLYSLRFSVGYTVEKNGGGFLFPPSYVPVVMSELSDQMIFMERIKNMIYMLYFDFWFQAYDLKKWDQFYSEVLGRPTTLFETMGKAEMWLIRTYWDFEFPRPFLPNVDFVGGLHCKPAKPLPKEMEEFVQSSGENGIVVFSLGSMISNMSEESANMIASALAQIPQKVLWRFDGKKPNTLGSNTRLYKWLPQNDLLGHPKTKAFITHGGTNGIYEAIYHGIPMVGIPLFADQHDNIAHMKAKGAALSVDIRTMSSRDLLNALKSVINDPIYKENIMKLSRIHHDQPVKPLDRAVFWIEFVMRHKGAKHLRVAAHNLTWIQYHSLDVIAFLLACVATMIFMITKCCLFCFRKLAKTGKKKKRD
The data set is described as follows: Screening of recombinant UGT2B17 for glucuronidation activity. Particulars: 250 μM substrate, 5 μg protein, 60 min, 37 °C. A digest of the protocol:
(§1)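 UGT1A1, 1A3, 1A4 and 1A6–1A10 were His-tagged and expressed in baculovirus-infected Sf9 cells; UGT2B4, 2B7, 2B15 and 2B17 were commercial membranes run per supplier protocol. 5 μg membrane protein with 250 μM substrate, 2 mM UDP-GlcUA, Tris–HCl pH 7.4, MgCl2, saccharolactone, 2% DMSO; 37 °C, 60 min; no-substrate controls. Products measured by HPLC-UV/vis; β-glucuronidase hydrolysis separated O- from carboxyl glucuronides.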

In data set [2] the target is T2, UGT2B7 (Homo sapiens, UniProt P16662).
T2 sequence (P16662 24-529): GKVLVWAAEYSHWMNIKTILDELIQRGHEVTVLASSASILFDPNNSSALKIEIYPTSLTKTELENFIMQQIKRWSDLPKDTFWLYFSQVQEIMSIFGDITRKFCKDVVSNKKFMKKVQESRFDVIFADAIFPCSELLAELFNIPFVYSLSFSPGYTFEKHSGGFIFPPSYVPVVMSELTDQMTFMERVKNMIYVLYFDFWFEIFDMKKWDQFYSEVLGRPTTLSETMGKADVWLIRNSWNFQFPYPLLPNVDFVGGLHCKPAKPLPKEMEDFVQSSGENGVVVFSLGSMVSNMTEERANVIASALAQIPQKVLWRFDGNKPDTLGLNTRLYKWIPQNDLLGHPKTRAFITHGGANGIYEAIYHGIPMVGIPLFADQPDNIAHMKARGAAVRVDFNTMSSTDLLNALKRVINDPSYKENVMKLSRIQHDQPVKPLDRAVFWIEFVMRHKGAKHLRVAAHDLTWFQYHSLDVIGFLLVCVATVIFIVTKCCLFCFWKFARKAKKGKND
In words: Screening of recombinant UGT2B7 for glucuronidation activity. Particulars: 250 μM substrate, 5 μg protein, 60 min, 37 °C. A digest of the protocol:
as §1

Data set [3] concerns the target T3, UGT2B15 (Homo sapiens, UniProt P54855).
T3 sequence (P54855 24-530): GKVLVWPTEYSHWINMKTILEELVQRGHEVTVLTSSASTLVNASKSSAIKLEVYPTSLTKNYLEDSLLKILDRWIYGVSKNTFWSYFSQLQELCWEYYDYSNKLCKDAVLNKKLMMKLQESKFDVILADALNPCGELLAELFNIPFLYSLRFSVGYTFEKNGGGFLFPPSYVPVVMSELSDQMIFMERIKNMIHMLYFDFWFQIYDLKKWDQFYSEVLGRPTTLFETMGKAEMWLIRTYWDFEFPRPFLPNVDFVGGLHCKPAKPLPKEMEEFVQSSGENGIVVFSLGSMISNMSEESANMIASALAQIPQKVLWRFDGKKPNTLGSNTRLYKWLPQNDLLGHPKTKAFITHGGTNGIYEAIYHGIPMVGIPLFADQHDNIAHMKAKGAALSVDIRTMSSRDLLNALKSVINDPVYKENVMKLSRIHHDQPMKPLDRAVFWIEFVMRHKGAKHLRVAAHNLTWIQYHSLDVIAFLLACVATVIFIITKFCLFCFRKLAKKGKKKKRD
In words: Screening of recombinant UGT2B15 for glucuronidation activity. Particulars: 250 μM substrate, 5 μg protein, 60 min, 37 °C. A digest of the protocol: as §1

Data set [4] concerns the target T4, UGT1A8 (Homo sapiens, UniProt Q9HAW9).
T4 sequence (Q9HAW9 26-530): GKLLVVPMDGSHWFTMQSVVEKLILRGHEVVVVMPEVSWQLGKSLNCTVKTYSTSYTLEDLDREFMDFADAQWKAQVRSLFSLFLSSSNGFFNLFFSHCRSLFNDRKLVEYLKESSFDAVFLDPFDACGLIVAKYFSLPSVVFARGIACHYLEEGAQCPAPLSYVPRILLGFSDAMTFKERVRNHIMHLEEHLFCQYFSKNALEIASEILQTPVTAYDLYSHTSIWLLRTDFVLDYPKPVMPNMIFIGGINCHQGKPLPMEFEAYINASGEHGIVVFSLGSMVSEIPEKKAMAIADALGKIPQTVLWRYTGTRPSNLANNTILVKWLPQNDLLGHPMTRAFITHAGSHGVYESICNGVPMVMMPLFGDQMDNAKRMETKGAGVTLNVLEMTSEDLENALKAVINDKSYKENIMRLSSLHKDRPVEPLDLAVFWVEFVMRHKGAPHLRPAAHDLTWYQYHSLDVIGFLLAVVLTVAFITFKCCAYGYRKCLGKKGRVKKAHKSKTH
The data set is described as follows: Steady state kinetics of glucuronidation by recombinant UGT1A8.

For data set [5], the target named is T5, UGT1A10 (Homo sapiens, UniProt Q9HAW8).
T5 sequence (Q9HAW8 26-530): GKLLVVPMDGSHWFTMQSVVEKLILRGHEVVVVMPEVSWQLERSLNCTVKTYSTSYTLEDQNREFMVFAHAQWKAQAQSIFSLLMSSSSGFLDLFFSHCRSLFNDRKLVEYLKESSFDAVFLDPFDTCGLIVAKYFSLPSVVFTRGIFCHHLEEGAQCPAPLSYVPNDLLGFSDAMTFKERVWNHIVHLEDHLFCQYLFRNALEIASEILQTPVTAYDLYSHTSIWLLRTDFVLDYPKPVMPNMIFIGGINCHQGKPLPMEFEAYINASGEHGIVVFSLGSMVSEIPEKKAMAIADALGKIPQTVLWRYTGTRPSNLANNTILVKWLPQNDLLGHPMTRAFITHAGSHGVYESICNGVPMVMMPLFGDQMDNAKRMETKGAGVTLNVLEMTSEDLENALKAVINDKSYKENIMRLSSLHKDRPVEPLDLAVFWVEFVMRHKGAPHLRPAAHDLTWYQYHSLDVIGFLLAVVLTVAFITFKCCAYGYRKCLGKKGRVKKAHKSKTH
In words: Steady state kinetics of glucuronidation by recombinant UGT1A10.

Regarding `COc1cc(/C=C/c2cc([N+](=O)[O-])c(O)c([N+](=O)[O-])c2)cc(OC)c1` [DNR-1, (E)-4-(3,5-dimethoxystyryl)-2,6-dinitrophenol], the “glucuronidation activity (glucuronide formed)” value in data set [1], in data set [2] and in data set [3] was “No activity” in each case.
As to `COc1ccc(/C=C(/C(=O)O)c2cc(OC)c(OC)c(OC)c2)cc1O` [NI-12a, (E)-3-(3-hydroxy-4-methoxyphenyl)-2-(3,4,5-trimethoxyphenyl)acrylic acid], the NI-12a-COO-gluc formation entry in data set [4] (COO-glucuronide) and in data set [5] (COO-glucuronide) was “not produced” in each case. For the same compound, the kinetic model entry is “uncompetitive substrate inhibition and USI” in data set [4] (NI-12a-O-gluc formation); “Michaelis–Menten and M–M” in data set [5] (NI-12a-O-gluc formation). The Ks in data set [4] (NI-12a-O-gluc formation, USI model) was determined as 950 ± 449 µM.
On to `COc1ccc(C=Cc2cc(OC)cc(OC)c2/C=N/O)cc1` [NI-ST-05, (E)-2,4-dimethoxy-6-(4-methoxystyryl)benzaldehyde oxime], for which the “glucuronidation activity (glucuronide formed)” value in data set [1], in data set [2] and in data set [3] was “inactive” throughout. Moreover, the “NI-ST-05–N–O-gluc formation” value in data set [4] (N–O-glucuronide) is “not produced”. The Vmax came out at 0.65 nm/mg protein/min in data set [5] (C=N–O-glucuronidation of NI-ST-05) and 0.65 ± 0.017 nmol/mg/min in data set [5] (NI-ST-05–N–O-gluc formation). Moreover, the kinetic model entry in data set [5] (NI-ST-05–N–O-gluc formation) is given as “Hill”. The “n (Hill coefficient)” value in data set [5] (NI-ST-05–N–O-gluc formation) came out at 3.4.
